Reference: ChEMBL document CHEMBL1133693, “Peptide and peptide mimetic inhibitors of antigen presentation by HLA-DR class II MHC molecules. Design, structure-activity relationships, and X-ray crystal structures” (J Med Chem, 2000)

How the values were obtained:
[1] = Mean relative potency is the ratio of potencies of 'Ac-(Cha)RAMASL-NH2' and compound, to inhibit MHC class II DRB1*0101
Method in brief: (§1)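 Scintillation proximity competition assay. Test compounds competed against the radioligand, and bound counts were read by scintillation. Ac-(Cha)RAMASL-NH2 was run as standard competitor in every run. Potency is the ratio of standard IC50 to compound IC50.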

[2] = Mean relative potency is the ratio of potencies of 'Ac-(Cha)RAMASL-NH2' and compound, to inhibit MHC class II DRB1*0401; method in brief: as §1
T-cell [3] = test: T-cell inhibitory potency relative to the IC50 of a(Cha)AAAKTAAAAa-NH2 MHC class II DRB1*0101; format: functional, Homo sapiens
T-cell [4] = test: T-cell inhibitory potency relative to the IC50 of a(Cha)AAAKTAAAAa-NH2 in MHC class II DRB1*0401; format: functional, Homo sapiens
Cathepsin B (Bos taurus) = Cathepsin B (Bos taurus) (UniProt P07688); test: Percent of original compound remaining with cathepsin B after incubation for 4 hrs was determined by HPLC

CSCC[C@@H](NC(=O)[C@H]1Cc2ccccc2CN1C(=O)[C@H](CCCN=C(N)N)NC(=O)[C@H](CC1CCCCC1)NC(C)=O)C(=O)N1CCC(c2ccccc2)[C@@H]1C(=O)N[C@@H](CO)C(=O)N(C)[C@@H](CC(C)C)C(N)=O (stereo not given in full)
Mean relative potency [1]: 0.49
Mean relative potency [2]: 0.22
T-cell inhibition (T-cell [3]): 2.5
T-cell inhibition (T-cell [4]): 2.7
% remaining (Cathepsin B (Bos taurus)): 116%
